Apaf-1 inh: inhibitors of human Apaf-1 apoptosome; O14727; reconstituted apoptosome caspase-3 activity, DEVD-Rh110 fluorescence; inhibition, % at 20 µM; 0.71% of 330,000 active; active means inhibition of at least 40% at 20 µM
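Material: reconstituted apoptosome with Apaf-1, cytochrome c, caspase-9, procaspase-3, dATP / Buffer or medium: pH 7.5 Hepes buffer with CHAPS, BSA, DTT / Also added: cytochrome c with DEVD-Rh110 / Schedule: compound with Apaf-1, dATP, procaspase-3 30 min, then 50 min reaction, room temperature / Technique: rhodamine 110 fluorescence at Ex 480/Em 540 nm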
MPTP inh: permeability transition pore inhibition; isolated mouse mitochondria, Ca2+ swelling absorbance, 30 min; inhibition, % at 10 µM; 1.4% of 360,000 active; AID 602449;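 active means inhibition of 50% or more, scaled per plate between neutral and stimulator controls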
MIN6 prolif: MIN6 beta-cell proliferation induction | MIN6 cells proliferation, ATPlite luminescence, 48 h; cells starved in 0.2% serum; 100% = growth in 10% serum | proliferation, % at 10 µM | 0.29% of 330,000 active | AID 2380;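 active means compounds whose signal lies at least 3.5 SD above the mean of all wells on their plate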
Granule exo inh: lytic granule exocytosis inhibition; TALL-104 LAMP-1 surface exposure, flow cytometry; cells stimulated with thapsigargin and PMA; inhibition, % at 10 µM; 0.66% of 360,000 active;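 active means inhibition above about 55%, limit read from the data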
UBC13 polyUb: inhibitors of human UBC13 polyubiquitin chain formation; TR-FRET; 0.47% of 330,000 active; P61088; AID 485273; inhibition, % at 20 µM; in the data active means inhibition above about 45%, passing the limit was not always enough
Target sequence (P61088 whole entry, looked up): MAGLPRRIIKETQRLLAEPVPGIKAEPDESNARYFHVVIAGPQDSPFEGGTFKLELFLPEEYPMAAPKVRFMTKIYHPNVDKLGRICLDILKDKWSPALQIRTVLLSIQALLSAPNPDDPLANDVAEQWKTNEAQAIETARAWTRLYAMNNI
iPSC survival up: increases survival of single human iPS cells | hiPSC single-cell survival, ATPlite luminescence; 100% = ROCK inhibitor wells, 0% = DMSO | survival enhancement, % at 20 µM | 0.044% of 360,000 active; in the data active means survival enhancement above about 18%;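 further: cells exposed to compounds for 16 hours before the ATP read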
Large screens that a line does not name were inactive. Most compounds without a hit are left out; they make up all but 3% or so of the library.

COc1ccc(C(=O)COC(=O)c2nn(C)cc2Cl)cc1	none
O=C1C2C(C(=O)N1/N=C/c1ccc(N3CCCCC3)o1)C1C=CC2C12CC2 (configuration not stated)	Granule exo inh 68
COCC(=O)N1CCC(Oc2ccc(C(=O)N3C[C@@H]4CCC[C@H]3C4)cc2)CC1	none
C#CCOCCOCCOCCNc1nc(N2CCN(C(=O)[C@H](CCCCN)n3cc([C@@H](N)CO)nn3)CC2)nc(N2CCN(C(=O)[C@H](Cc3cc4ccccc4[nH]3)n3cc([C@@H](N)Cc4ccc(O)cc4)nn3)CC2)n1	Apaf-1 inh 55, UBC13 polyUb 106 (no result: MPTP inh, Granule exo inh, iPSC survival up)
Cn1c(C(=O)NCCCN2CCc3ccccc3C2)cc2c(=O)n(C)c3ccccc3c21	UBC13 polyUb 56
O=C(NNC(=O)c1ccc(NC(=O)c2ccccc2)cc1)c1ccc(F)cc1	none
CCOC(=O)[C@]12CCC=C1N(Cc1ccc3c(c1)OCO3)C(=O)[C@H](CC(=O)N1CCOCC1)C2	none (no result: Apaf-1 inh, MIN6 prolif, UBC13 polyUb)
Cc1cc(NCCCN2CCOCC2)n2ncc(-c3ccccc3)c2n1	none
O=C(NCc1cccnc1)/C(=C\c1ccc(-c2cccc(Cl)c2)o1)S(=O)(=O)c1ccccc1	Granule exo inh 90 (no result: Apaf-1 inh, MIN6 prolif, UBC13 polyUb)
Cc1cc2c(cc1C)-n1nnnc1C(N1CCN(c3ncccc3C#N)CC1)C(=O)N2 (configuration not stated)	none (no result: Apaf-1 inh, MIN6 prolif, UBC13 polyUb, iPSC survival up)
Cc1nc(SCc2nc3ccc(Br)cc3[nH]2)c2oc3ccccc3c2n1	none
CCOCCCNC(=O)/C(C#N)=C/c1ccc([N+](=O)[O-])o1	iPSC survival up 29
CCN(C(=S)Nc1cc(S(=O)(=O)N2CCOCC2)ccc1Cl)c1cccc2ccccc12	Granule exo inh 61
COc1ccccc1C(C(C(=O)c1ccccc1)N1CCOCC1)N1CCOCC1 (configuration not stated)	none (no result: Apaf-1 inh, MIN6 prolif, UBC13 polyUb)
Nc1ccn([C@@H]2O[C@H](CNS(=O)(=O)c3cc4ccccc4s3)[C@@H](O)[C@H]2O)c(=O)n1	none (no result: Apaf-1 inh, MIN6 prolif, UBC13 polyUb)
Cc1cccc(C)c1NC(=O)c1sccc1SCc1cccc(C(F)(F)F)c1	Granule exo inh 66
NC(=O)c1ccc(Nc2nc(C(N)c3ccccc3Cl)cs2)cc1 (configuration not stated)	iPSC survival up 28 (no result: Apaf-1 inh, MIN6 prolif, UBC13 polyUb)
COc1ccc(N2C(=O)CC(Sc3n[nH]c(-c4cccc(C)c4)n3)C2=O)cc1 (configuration not stated)	Granule exo inh 95
Cn1cccc1/C=C1\SC(=Nc2ccccc2)NC1=O	Granule exo inh 56
Brc1ccc2c(c1)OCCOCCOc1cc(Br)ccc1OCCOCCOCCO2	Granule exo inh 60
COc1ccc(CNC(=O)c2cn(Cc3ccc(S(=O)(=O)N(C)C)cc3)c(=O)s2)cc1	none (no result: Apaf-1 inh, MIN6 prolif, UBC13 polyUb)
Cc1ccccc1NC(=S)NC1CCCC1	none
CC(CC(=O)NCc1ccc(F)cc1)c1ccccc1 (configuration not stated)	none
CCn1c2ccccc2nc2cc3c(cc21)c(Cl)c(=O)c1ccccc13	Granule exo inh 119 (no result: Apaf-1 inh, MIN6 prolif, UBC13 polyUb)
CC1CN(C(=O)CSc2nnc(NC(=O)NC(C)(C)C)s2)CC(C)O1 (configuration not stated)	none
CCN(CC)C(=S)SSC(=S)N(CC)CC	Granule exo inh 64
Cc1ccc(-c2nc3ccccc3n2C(C)C(=O)NC(C)(C)C)cc1 (configuration not stated)	none (no result: Apaf-1 inh, MIN6 prolif, UBC13 polyUb, iPSC survival up)
O=C(CN1C(=O)NC(c2ccccc2)(c2ccccc2)C1=O)NC1CCCCC1	none
CCOc1ccc(/C=N/NC(=O)Cc2csc(Nc3cccc(C(F)(F)F)c3)n2)c(OCC)c1	Granule exo inh 68
COC(=O)CCC(=O)OC1(C)C(=O)C2=CN(CCc3ccccn3)C(c3ccc(OC)cc3)=CC2=C(Br)C1=O (configuration not stated)	Apaf-1 inh 73
O=[N+]([O-])c1c(Nc2ccccc2O)cc(Cl)c2nonc12	Granule exo inh 61
C#CCOCCOCCOCCNc1nc(N2CCOCC2)nc(N2CCN(C(=O)[C@H](CCCCN)n3cc(CCC(=O)O)nn3)CC2)n1	none (no result: Apaf-1 inh, MIN6 prolif, UBC13 polyUb)
COCCN1C(=S)N[C@@H](c2cccc(F)c2)C(C(=O)OC)=C1C	Apaf-1 inh 57, UBC13 polyUb 86 (no result: MPTP inh, Granule exo inh, iPSC survival up)
O=C1CSc2ccc(S(=O)(=O)N3CCN(c4ccccc4)CC3)cc2N1	none
C=CCNC(=O)C1CC2Cn3c(nc4cc5ccccc5cc43)C2N1C (configuration not stated)	none
Cn1c(C(=O)Nc2ccc3c(c2)OCCO3)cc2c(=O)n(C)c3ccccc3c21	Granule exo inh 80
CC(C)(C)OC(=O)N1CCC(CC2CC(c3ccccc3)=NO2)(C(=O)NCc2ccccc2)CC1 (configuration not stated)	none
Cc1c(-c2ccccc2)oc2c(C(=O)N3CCN(c4ccc([N+](=O)[O-])cc4)CC3)cccc2c1=O	Granule exo inh 90
CC12CCC(=O)C=C1CCC1C2C(O)CC2(C)C(c3csc(N)n3)CCC12 (configuration not stated)	none (no result: Apaf-1 inh, MIN6 prolif, UBC13 polyUb)
CC(OC(=O)c1cc(O)c2ccccc2c1O)C(=O)Nc1ccc(C(N)=O)cc1 (configuration not stated)	Apaf-1 inh 49
O=C1c2ccccc2-c2onc3ccc(N4CCCC4)c1c23	none (no result: Apaf-1 inh, MIN6 prolif, UBC13 polyUb)
Cc1c(CCOC(=O)c2ccccc2)sc[n+]1CC(=O)c1ccc(Br)cc1	Granule exo inh 95
CC(NC(=O)/C(C#N)=C/c1ccc([N+](=O)[O-])o1)c1ccccc1 (configuration not stated)	Granule exo inh 67
O=C(C#Cc1cccc([N+](=O)[O-])c1)c1ccccc1	Granule exo inh 70
C#CCOCCOCCOCCNc1nc(N2CCN(C(=O)[C@H](Cc3ccc(O)cc3)n3cc([C@@H](N)C(C)CC)nn3)CC2)nc(N2CCN(C(=O)[C@H](Cc3cc4ccccc4[nH]3)n3cc([C@@H](N)Cc4ccc(O)cc4)nn3)CC2)n1 (some centres not stated)	Apaf-1 inh 56, UBC13 polyUb 78 (no result: MPTP inh, Granule exo inh, iPSC survival up)
